Reference: BindingDB's records for doi:10.1021/jm0100741 (Tohoku University, 2001)

How the values were obtained:
[1] = target: T1, M-phase inducer phosphatase 2 (Mus musculus, UniProt P30306); experiment: Inhibitory activity against cell division cycle 25B
T1 sequence (P30306 whole entry): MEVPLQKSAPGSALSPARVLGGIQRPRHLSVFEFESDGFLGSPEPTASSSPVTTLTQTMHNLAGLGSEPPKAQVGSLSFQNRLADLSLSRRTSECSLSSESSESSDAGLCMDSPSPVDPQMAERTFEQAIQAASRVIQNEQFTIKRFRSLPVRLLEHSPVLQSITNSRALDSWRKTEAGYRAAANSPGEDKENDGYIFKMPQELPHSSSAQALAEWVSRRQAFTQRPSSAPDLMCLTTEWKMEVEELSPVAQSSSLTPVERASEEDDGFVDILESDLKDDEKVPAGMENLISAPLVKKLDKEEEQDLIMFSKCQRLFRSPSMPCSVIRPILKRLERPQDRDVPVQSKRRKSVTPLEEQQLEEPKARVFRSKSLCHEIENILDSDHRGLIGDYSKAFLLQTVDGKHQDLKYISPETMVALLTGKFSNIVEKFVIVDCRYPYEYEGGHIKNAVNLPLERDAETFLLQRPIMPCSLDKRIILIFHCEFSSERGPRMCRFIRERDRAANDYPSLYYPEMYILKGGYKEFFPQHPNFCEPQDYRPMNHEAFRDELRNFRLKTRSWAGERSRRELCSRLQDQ

[2] = target: Dual specificity protein phosphatase 3 (Homo sapiens, UniProt P51452); experiment: Inhibitory activity against vaccinia VH1-related phosphatase (VHR)
Sequence of Dual specificity protein phosphatase 3 (P51452 whole entry): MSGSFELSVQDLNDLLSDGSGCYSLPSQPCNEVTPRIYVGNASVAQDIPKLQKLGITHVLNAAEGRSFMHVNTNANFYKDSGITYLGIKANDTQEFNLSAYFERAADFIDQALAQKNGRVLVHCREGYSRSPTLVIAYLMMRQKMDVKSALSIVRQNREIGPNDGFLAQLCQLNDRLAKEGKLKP
Outline: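 Recombinant VHR expressed in E. coli and purified, used at 0.6 μM with 10 mM pNPP substrate in 50 mM succinate, 1 mM EDTA, 150 mM NaCl, pH 6.0, ± compound. Incubated 3 min at 37 °C, stopped with 1 N NaOH, and activity read as absorbance change at 405 nm.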

| Structure (SMILES) | IC50 [1] [µM] | IC50 [2] [µM] |
| --- | --- | --- |
| CC(C)=CCCC(C)CCOC(=O)c1c(O)oc(CO)c1O (stereo unspecified) [4-Hydroxy-5-hydroxymethyl-2-oxo-2,5-dihydro-furan-3-carboxylic acid 3,7-dimethyl-oct-6-enyl ester] | > 125 | > 250 |
| O=C(OCc1ccccc1)c1c(O)oc(CO)c1O [4-Hydroxy-5-hydroxymethyl-2-oxo-2,5-dihydro-furan-3-carboxylic acid benzyl ester] | > 125 | > 250 |
| O=C(OC1CCCCC1)c1c(O)oc(CO)c1O [4-Hydroxy-5-hydroxymethyl-2-oxo-2,5-dihydro-furan-3-carboxylic acid cyclohexyl ester] | > 125 | > 250 |
